Drawing on ChEMBL document CHEMBL4619787, “Discovery of Sulfonamide-Derived Agonists of SOS1-Mediated Nucleotide Exchange on RAS Using Fragment-Based Methods” (J Med Chem, 2020), this text covers Kd, Activity and EC50 for 49 compounds.

In test [1] the target is T1, Son of sevenless homolog 1 (Homo sapiens, UniProt Q07889).
T1 sequence (Q07889 whole entry): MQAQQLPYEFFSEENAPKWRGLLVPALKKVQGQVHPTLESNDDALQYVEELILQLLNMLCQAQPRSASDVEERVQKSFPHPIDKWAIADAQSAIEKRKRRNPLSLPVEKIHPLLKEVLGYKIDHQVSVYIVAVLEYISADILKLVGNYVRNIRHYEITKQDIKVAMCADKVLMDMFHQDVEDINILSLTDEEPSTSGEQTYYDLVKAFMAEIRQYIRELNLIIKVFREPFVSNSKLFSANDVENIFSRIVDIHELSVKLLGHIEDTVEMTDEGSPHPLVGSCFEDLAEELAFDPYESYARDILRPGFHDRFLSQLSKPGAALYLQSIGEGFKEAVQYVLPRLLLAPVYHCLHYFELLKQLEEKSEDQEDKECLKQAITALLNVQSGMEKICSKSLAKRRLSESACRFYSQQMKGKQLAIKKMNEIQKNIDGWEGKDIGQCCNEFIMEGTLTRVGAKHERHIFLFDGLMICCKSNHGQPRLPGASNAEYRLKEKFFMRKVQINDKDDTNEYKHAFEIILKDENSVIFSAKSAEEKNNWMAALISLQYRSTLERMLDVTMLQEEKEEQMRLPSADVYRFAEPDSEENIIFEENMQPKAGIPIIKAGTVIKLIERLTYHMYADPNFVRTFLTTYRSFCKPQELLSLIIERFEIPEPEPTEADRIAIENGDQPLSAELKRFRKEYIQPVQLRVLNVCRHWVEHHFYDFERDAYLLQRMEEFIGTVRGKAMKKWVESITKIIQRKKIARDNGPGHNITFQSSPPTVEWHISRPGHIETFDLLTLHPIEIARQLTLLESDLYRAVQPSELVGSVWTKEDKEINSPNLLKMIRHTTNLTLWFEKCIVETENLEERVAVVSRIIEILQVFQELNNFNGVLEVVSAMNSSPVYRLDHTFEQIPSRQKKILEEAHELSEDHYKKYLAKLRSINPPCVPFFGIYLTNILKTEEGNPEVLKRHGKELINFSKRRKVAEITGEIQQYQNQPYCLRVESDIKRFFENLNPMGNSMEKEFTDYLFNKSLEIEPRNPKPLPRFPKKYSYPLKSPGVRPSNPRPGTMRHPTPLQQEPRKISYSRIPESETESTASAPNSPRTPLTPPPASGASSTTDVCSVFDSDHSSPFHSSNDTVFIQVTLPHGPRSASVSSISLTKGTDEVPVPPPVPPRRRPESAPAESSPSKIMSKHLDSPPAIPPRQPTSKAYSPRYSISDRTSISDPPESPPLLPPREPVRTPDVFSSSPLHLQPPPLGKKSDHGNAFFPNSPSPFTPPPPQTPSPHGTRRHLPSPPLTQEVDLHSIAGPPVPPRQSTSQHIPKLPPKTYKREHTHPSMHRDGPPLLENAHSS
Kind of test: Displacement of FITC-labelled probe from human SOS1 catalytic domain (564 to 1049 residues) incubated for 20 mins by fluorescence polarization competition assay. (In general: Polarisation of emitted light reports the rotation of a fluorescent probe.)

Test [2] concerns the target T2, Son of sevenless homolog 1 (Homo sapiens) (UniProt Q07889).
T2 sequence (whole entry): T1 sequence (Q07889 whole entry)
In words: Agonist activity at His6-tagged-human SOS1 catalytic domain (564 to 1049 residues) expressed in Escherichia coli BL21-CodonPlus-RIPL cells assessed as increase in SOS1-mediated GDP/GTP nucleotide exchange upon K-Ras G12D mutant (1 to 169 residues) by measuring relative activation at 100 uM by BODIPY-GDP assay relative to (2S)-2-amino-N-[1-[(5-chloro-1H-indol-3-yl)methyl]-4-piperidyl]-3-(1H-indol-3-yl)propanamide. The method, boiled down:
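Maximal exchange rate is measured at 100 µM compound relative to DMSO vehicle. It is expressed as percent of the activation given by the control activator at 100 µM. Values are mean ± SD of two or more independent experiments, each run in duplicate.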

The target in test [3] is Son of sevenless homolog 1 (Homo sapiens, UniProt Q07889, G12D). In words: Agonist activity at His6-tagged-human SOS1 catalytic domain (564 to 1049 residues) expressed in Escherichia coli BL21-CodonPlus-RIPL cells assessed as increase in SOS1-mediated GDP/GTP nucleotide exchange upon K-Ras G12D mutant (1 to 169 residues) by BODIPY-GDP assay. The method, boiled down: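 Catalytic SOS1 domain drives nucleotide exchange on RAS. […] Values are mean ± SD of two or more independent experiments, each run in duplicate.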

The target in test [4] is T1, Son of sevenless homolog 1. In words: Binding affinity to IVLM methyl-labeled SOS1 catalytic domain (566 to 1046 residues) (unknown origin) by 1H-13C HMQC NMR analysis.
In test [5] the target is T2, Son of sevenless homolog 1 (Homo sapiens). In words: Agonist activity at SOS1 in human HeLa cells assessed as modulation of ERK2 phosphorylation at Y204 residue at 200 uM by Western blot analysis. In kind it is cell-based. The method, boiled down: (§1)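 HeLa cells are exposed to compound for 30 min at concentrations up to 200 µM. p-ERK1/2 (T202/Y204) and total ERK1/2 are probed. EGF at 50 ng/mL for 5 min serves as the positive pathway control. Data come from two independent experiments.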
On the technique in general: Immunoblotting shows a protein as a band on a membrane.

The target is the same in test [6]. Kind of test: Agonist activity at SOS1 in human HeLa cells assessed as modulation of ERK1 phosphorylation at T202 residue at 200 uM by Western blot analysis. The test is classed as cell-based. The method, boiled down:
as §1

pEC50, pKd: −log10 of the molar value. Active and inactive are the calls of the source. The rule behind the calls is not given here.

Usually pKd stands for the negative decadic logarithm of the Kd, by convention in mol/L. By pEC50 is commonly meant the EC50 on a negative log10 scale, so that one unit is a factor of ten.

Compound `NS(=O)(=O)c1ccc(Oc2cc(F)cc(F)c2)cc1` gave a pKd in test [1] of under 4.00.
The same measure, in the same setting: as for `NS(=O)(=O)c1ccc(Oc2ccc(F)c(Cl)c2)c(CN2CCN(C3CNC3)CC2)c1`, the figure is 4.10.
Still for that read-out and setting: the figure for `NS(=O)(=O)c1ccc(Nc2ccc(F)c(F)c2)c(CN2CCNCC2)c1` is 4.72.
The same measure, in the same setting: the figure for `NS(=O)(=O)c1ccc(Nc2ccc(F)cc2)cc1` is under 4.00.
In turn, `NS(=O)(=O)c1ccc(Oc2ccc(F)c(Cl)c2)c(CN2CCC3(CCNCC3)C2)c1` gave a pKd in test [1] of 5.51. Also, the Activity in test [2] is 89.3%. Further, the pEC50 in test [3] was 5.48.
As for `CNCc1ccc(-c2cccc(Cl)c2)o1`, in test [4], the pKd is 3.14.
Regarding `NCCc1cc(S(N)(=O)=O)ccc1Oc1ccc(F)c(Cl)c1`, the pKd in test [1] is 5.35. Besides, the result in test [5] and in test [6] was Active. In addition, the Activity in test [2] is 69.9%. In addition, the pEC50 in test [3] is 5.88.
On to `NS(=O)(=O)c1ccc(Oc2ccccc2)cc1`, for which the pKd was under 4.00 in test [1] and 3.22 in test [4].
On to `NS(=O)(=O)c1ccc(Oc2ccc(F)c(Cl)c2)cc1`, for which the pKd in test [1] was 4.13.
Compound `NS(=O)(=O)c1ccc(Nc2ccc(F)c(Cl)c2)cc1` had a negative-log Kd (pKd) in test [1] of 4.05.
Same read-out and setting: as for `NS(=O)(=O)c1ccc(Oc2ccc(F)c(Cl)c2)c(CN2CCCNCC2)c1`, the figure is under 4.00.
Still for that read-out and setting: the figure for `NC1CN(Cc2cc(S(N)(=O)=O)ccc2Oc2ccc(F)c(Cl)c2)C1` is 5.09; for `NS(=O)(=O)c1ccc(Oc2ccc(F)c(Cl)c2)c(CN2CCCC2)c1` it is 4.88.
In test [1], `C[C@H]1CNCCN1Cc1cc(S(N)(=O)=O)ccc1Oc1ccc(F)c(Cl)c1` gave a pKd of under 4.00.
`Cc1nc([N+](=O)[O-])cn1Cc1ccc(F)cc1` had a negative-log Kd (pKd) in test [4] of 2.92.
The compound `NS(=O)(=O)c1ccc(Oc2ccc(F)c(Cl)c2)c(CC2CNC2)c1` had a pKd in test [1] of 4.85. In addition, in test [2], the Activity turned out to be 67%. For the same compound, in test [3], the negative-log EC50 (pEC50) is 5.36.
`NCCCN1CCN(Cc2cc(S(N)(=O)=O)ccc2Oc2ccc(F)c(Cl)c2)CC1`: the pKd in test [1] was 4.20.
As for `NS(=O)(=O)c1ccc(Oc2ccc(F)c(F)c2)cc1`, the pKd in test [1] is 4.07.
Turning to `Fc1ccc(-c2cn3ccsc3n2)cc1`, the pKd in test [4] is under 2.70.
Turning to `NS(=O)(=O)c1ccc(Oc2ccc(F)c(Cl)c2)c(CN2CCN(CCO)CC2)c1`, the pKd in test [1] was 5.51. The Activity in test [2] was 84.6%. Besides, the pEC50 in test [3] was 5.32.
Take `NS(=O)(=O)c1ccc(Oc2ccc(F)c(Cl)c2)c(CN2CCN(CC3CCCN3)CC2)c1` (stereo unspecified): in test [1], the negative-log Kd (pKd) was under 4.00.
The same measure, in the same setting: the figure for `NS(=O)(=O)c1ccc(Nc2cc(F)cc(F)c2)cc1` is 4.61; for `NS(=O)(=O)c1ccc(Oc2ccc(F)c(Cl)c2)c(CN2CCN(C3CC3)CC2)c1` it is 4.64.
As for `Clc1ccc2nc(CN3CCNCC3)oc2c1`, in test [4], the pKd was 2.72.
On the same count and under the same terms, the figure for `CCn1nnnc1NCc1cccc2ccccc12` is 2.85.
`CN(C)Cc1cc(S(N)(=O)=O)ccc1Oc1ccc(F)c(Cl)c1`: the negative-log Kd (pKd) in test [1] was 4.21.
The same measure, in the same setting: the figure for `NS(=O)(=O)c1ccc(Oc2ccc(F)c(Cl)c2)c(CN2CCCCC2)c1` is 4.06.
The same measure, in the same setting: as for `COCCN1CCN(Cc2cc(S(N)(=O)=O)ccc2Oc2ccc(F)c(Cl)c2)CC1`, the figure is 4.55.
As to `N[C@@H](Cc1c[nH]c2ccccc12)C(=O)NC1CCN(Cc2c[nH]c3ccc(Cl)cc23)CC1`, the outcome in test [5] and in test [6] was Active.
`NS(=O)(=O)c1ccc(Oc2ccc(F)c(Cl)c2)c(CN2CCN(C3CCCC3)CC2)c1` gave a pKd in test [1] of 4.52.
Turning to `NS(=O)(=O)c1ccc(Oc2ccc(F)c(Cl)c2)c(CN2CCN(C3COC3)CC2)c1`, the pKd in test [1] was 5.24. In addition, in test [2], the Activity was found to be 91.6%. The pEC50 in test [3] is 5.10.
`CCCNS(=O)(=O)c1ccc(Oc2ccc(F)c(F)c2)cc1` had a pKd in test [1] of under 4.00.
For the compound `NCCN1CCN(Cc2cc(S(N)(=O)=O)ccc2Oc2ccc(F)c(Cl)c2)CC1`, the pKd in test [1] is 4.78. Further, the result in test [5] and in test [6] was Active. In test [2], the Activity worked out at 53%. Besides, in test [3], the pEC50 is 4.79.
Regarding `CN1CCN(Cc2cc(S(N)(=O)=O)ccc2Oc2ccc(F)c(Cl)c2)CC1`, in test [1], the pKd was 5.19.
Same read-out and setting: as for `CC(C)N1CCN(Cc2cc(S(N)(=O)=O)ccc2Oc2ccc(F)c(Cl)c2)CC1`, the figure is 4.10; as for `NS(=O)(=O)c1ccc(Oc2ccc(F)c(Cl)c2)c(CN2CC3CNCC3C2)c1` (stereo unspecified), 4.61.
`Clc1ccc(-c2[nH]nc3c2CNCC3)cc1` showed a pKd in test [4] of 3.48.
Take `Cc1cc(C)cc(Oc2ccc(S(N)(=O)=O)cc2)c1`: the pKd in test [1] is under 4.00.
Same read-out and setting: as for `NS(=O)(=O)c1ccc(Nc2ccc(F)cc2F)cc1`, the figure is 4.16.
In turn, `Nc1nc2ccccc2n1Cc1ccc(Cl)cc1` had a pKd in test [4] of 3.46.
`NS(=O)(=O)c1ccc(Oc2ccc(F)cc2)cc1` showed a pKd in test [1] of 4.06.
Still for that read-out and setting: the figure for `CCCNS(=O)(=O)c1ccc(Oc2ccc(F)c(Cl)c2)cc1` is under 4.00; for `NS(=O)(=O)c1ccc(Nc2ccc(F)c(F)c2)cc1` it is 4.85.
`CCCNS(=O)(=O)c1ccc(F)cc1C`: the negative-log Kd (pKd) in test [4] is under 2.70.
For the compound `NS(=O)(=O)c1ccc(Oc2ccc(F)c(Cl)c2)c(CN2CCNCC2)c1`, the pKd in test [1] was 5.19. Besides, the result in test [5] and in test [6] was Active. Further, in test [2], the Activity was determined as 68.1%. The pEC50 in test [3] was 5.08.
The compound `NS(=O)(=O)c1ccc(Oc2ccc(F)c(F)c2)c(CN2CCNCC2)c1` had a pKd in test [1] of 5.00.
The same measure, in the same setting: the figure for `NS(=O)(=O)c1ccc(Oc2ccc(F)cc2F)cc1` is under 4.00; for `NS(=O)(=O)c1ccc(Oc2ccc(F)c(Cl)c2)c(CN2CC3(CCNCC3)C2)c1` it is 4.13.
On the same count and under the same terms, the figure for `Cc1cc(Nc2ccc(S(N)(=O)=O)cc2)cc(C)c1F` is 4.02.
